Results from ChEMBL document CHEMBL2390927, “Design, synthesis and antimicrobial evaluation of novel benzimidazole type of Fluconazole analogues and their synergistic effects with Chloromycin, Norfloxacin and Fluconazole” (2013).
Values after ≈ are worked out from the molar mass of the structure shown.

What was measured:
Escherichia coli = experiment: Antibacterial activity against Escherichia coli JM109 after 24 hrs by two-fold serial dilution method; format: functional; details: JM109, 24 h
Staphylococcus aureus [1] = experiment: Antibacterial activity against methicillin-resistant Staphylococcus aureus N315 after 24 hrs by two-fold serial dilution method; format: functional; details: N315, 24 h
Saccharomyces cerevisiae = experiment: Antifungal activity against Saccharomyces cerevisiae after 24 hrs by two-fold serial dilution method; format: functional
How it was run: (§1)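 Spore suspension in sterile distilled water from one-day-old cultures on Sabouraud agar, final 1–5 × 10³ spore mL⁻¹. Compound stocks diluted in sterile RPMI 1640 as two-fold serial dilutions in microdilution plates. MIC is the lowest concentration completely inhibiting growth. Growth monitored visually and spectrophotometrically, in triplicate.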

Bacillus subtilis = experiment: Antibacterial activity against Bacillus subtilis ATCC 21216 after 24 hrs by two-fold serial dilution method; format: functional; details: ATCC 21216, 24 h
How it was run: (§2)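 MIC taken as the lowest concentration giving complete growth inhibition, by standard two-fold serial dilution in 96-well plates following NCCLS. Stocks in DMSO, diluted in Mueller–Hinton broth. Inoculum adjusted with sterile saline to 1 × 10⁵ CFU. DMSO with inoculum and no drug served as solvent control. Growth read visually and spectrophotometrically, in triplicate.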

Micrococcus luteus = experiment: Antibacterial activity against Micrococcus luteus ATCC 4698 after 24 hrs by two-fold serial dilution method; format: functional; details: ATCC 4698, 24 h; how it was run: as §2
Bacillus = experiment: Antibacterial activity against Bacillus proteus ATCC 13315 after 24 hrs by two-fold serial dilution method; format: functional; details: ATCC 13315, 24 h; how it was run: as §2
Candida albicans = experiment: Antifungal activity against Candida albicans ATCC 76615 after 24 hrs by two-fold serial dilution method; format: functional; details: ATCC 76615, 24 h; how it was run: as §1
Candida = experiment: Antifungal activity against Candida mycoderma after 24 hrs by two-fold serial dilution method; format: functional; how it was run: as §1
Cyberlindnera jadinii = experiment: Antifungal activity against Candida utilis after 24 hrs by two-fold serial dilution method; format: functional; details: Williopsis jadinii; how it was run: as §1
Salmonella typhi = experiment: Antibacterial activity against Bacillus typhi after 24 hrs by two-fold serial dilution method; format: functional, Salmonella enterica subsp. enterica serovar Typhi; details: Salmonella enterica
How it was run: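 Two-fold serial dilution in 96-well plates following NCCLS; compounds dissolved in DMSO as stocks, then diluted in Mueller-Hinton broth; bacterial suspension adjusted with sterile saline to 1 × 10⁵ CFU; MIC taken as lowest concentration completely inhibiting growth, monitored visually and spectrophotometrically; DMSO-plus-inoculum well as solvent control; triplicate.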

Pseudomonas aeruginosa = experiment: Antibacterial activity against Pseudomonas aeruginosa ATCC 27853 after 24 hrs by two-fold serial dilution method; format: functional; details: ATCC 27853, 24 h; how it was run: as §2
Aspergillus flavus = experiment: Antifungal activity against Aspergillus flavus after 24 hrs by two-fold serial dilution method; format: functional; how it was run: as §1
Staphylococcus aureus [2] = experiment: Antibacterial activity against Staphylococcus aureus ATCC 6538 after 24 hrs by two-fold serial dilution method; format: functional; details: ATCC 6538, 24 h

Structure (SMILES)	MIC (Escherichia coli) [µg/mL]	MIC (Staphylococcus aureus [1]) [µg/mL]	MIC (Saccharomyces cerevisiae) [µg/mL]	MIC (Bacillus subtilis) [µg/mL]	MIC (Micrococcus luteus) [µg/mL]	MIC (Bacillus) [µg/mL]	MIC (Candida albicans) [µg/mL]	MIC (Candida) [µg/mL]	MIC (Cyberlindnera jadinii) [µg/mL]	MIC (Salmonella typhi) [µg/mL]	MIC (Pseudomonas aeruginosa) [µg/mL]	MIC (Aspergillus flavus) [µg/mL]	MIC (Staphylococcus aureus [2]) [µg/mL]
Cc1ccc(N(Cc2ccc(Cl)cc2)Cc2nc3ccccc3[nH]2)cc1	32 (≈ 88.4 µM)	64 (≈ 177 µM)	128 (≈ 354 µM)	64 (≈ 177 µM)	128 (≈ 354 µM)	32 (≈ 88.4 µM)	64 (≈ 177 µM)	32 (≈ 88.4 µM)	64 (≈ 177 µM)	64 (≈ 177 µM)	64 (≈ 177 µM)	128 (≈ 354 µM)	32 (≈ 88.4 µM)
Cc1ccc(N(Cc2ccc([N+](=O)[O-])cc2)Cc2nc3ccccc3[nH]2)cc1	64 (≈ 172 µM)	256 (≈ 687 µM)	64 (≈ 172 µM)	64 (≈ 172 µM)	128 (≈ 344 µM)	64 (≈ 172 µM)	128 (≈ 344 µM)	64 (≈ 172 µM)	64 (≈ 172 µM)	64 (≈ 172 µM)	64 (≈ 172 µM)	128 (≈ 344 µM)	32 (≈ 85.9 µM)
Cc1ccc(N(Cc2nc3ccccc3[nH]2)Cc2ccc(F)cc2F)cc1	128 (≈ 352 µM)	16 (≈ 44 µM)	64 (≈ 176 µM)	32 (≈ 88.1 µM)	64 (≈ 176 µM)	64 (≈ 176 µM)	32 (≈ 88.1 µM)	32 (≈ 88.1 µM)	32 (≈ 88.1 µM)	32 (≈ 88.1 µM)	32 (≈ 88.1 µM)	32 (≈ 88.1 µM)	16 (≈ 44 µM)
Cc1ccc(N(Cc2nc3ccccc3[nH]2)Cc2ccc(Cl)cc2Cl)cc1	32 (≈ 80.7 µM)	64 (≈ 161 µM)	64 (≈ 161 µM)	32 (≈ 80.7 µM)	128 (≈ 323 µM)	32 (≈ 80.7 µM)	64 (≈ 161 µM)	128 (≈ 323 µM)	64 (≈ 161 µM)	64 (≈ 161 µM)	64 (≈ 161 µM)	128 (≈ 323 µM)	64 (≈ 161 µM)
Cc1ccc(N(Cc2ccc(Cl)c(Cl)c2)Cc2nc3ccccc3[nH]2)cc1	64 (≈ 161 µM)	64 (≈ 161 µM)	128 (≈ 323 µM)	128 (≈ 323 µM)	64 (≈ 161 µM)	128 (≈ 323 µM)	128 (≈ 323 µM)	128 (≈ 323 µM)	64 (≈ 161 µM)	64 (≈ 161 µM)	128 (≈ 323 µM)	128 (≈ 323 µM)	32 (≈ 80.7 µM)
Fc1ccc(N(Cc2nc3ccccc3[nH]2)Cc2ccc(Cl)cc2Cl)c(F)c1	32 (≈ 76.5 µM)	128 (≈ 306 µM)	32 (≈ 76.5 µM)	64 (≈ 153 µM)	64 (≈ 153 µM)	32 (≈ 76.5 µM)	128 (≈ 306 µM)	64 (≈ 153 µM)	32 (≈ 76.5 µM)	128 (≈ 306 µM)	64 (≈ 153 µM)	64 (≈ 153 µM)	64 (≈ 153 µM)
CCCCCCCCN(Cc1nc2ccccc2[nH]1)c1ccc(C)cc1.Cl.Cl	128	128	64	128	64	64	64	128	64	64	128	128	64
O=C(N[C@H](CO)[C@H](O)c1ccc([N+](=O)[O-])cc1)C(Cl)Cl [CHLORAMPHENICOL]				32 (≈ 99 µM)	8 (≈ 24.8 µM)	32 (≈ 99 µM)				32 (≈ 99 µM)			8 (≈ 24.8 µM)
OC(Cn1cncn1)(Cn1cncn1)c1ccc(F)cc1F [FLUCONAZOLE]			16 (≈ 52.2 µM)				1 (≈ 3.27 µM)	4 (≈ 13.1 µM)	8 (≈ 26.1 µM)			256 (≈ 836 µM)	
CCn1cc(C(=O)O)c(=O)c2cc(F)c(N3CCNCC3)cc21 [NORFLOXACIN]	1 (≈ 3.13 µM)	1 (≈ 3.13 µM)		2 (≈ 6.26 µM)	1 (≈ 3.13 µM)	4 (≈ 12.5 µM)				1 (≈ 3.13 µM)	1 (≈ 3.13 µM)		8 (≈ 25.1 µM)
